In ChEMBL document CHEMBL1145520, “RAS-RAF-MEK-dependent oxidative cell death involving voltage-dependent anion channels” (Nature, 2007):
Calls of active or inactive are those of the source. The calls are words filed in the database; no cut-off is given here.

What was measured:
HT-1080 = experiment: Antitumor activity against human HT1080 cells assessed as survival relative to control; format: functional
BJ [1] = experiment: Antitumor activity against human BJ cells expressing TERT, LT, ST and RAS G12V mutant genes assessed as survival relative to control; format: functional
BJ [2] = experiment: Induction of cell death in human BJ cells expressing TERT, LT, ST and RAS G12V mutant genes cells at 9 uM; format: functional, cell-based
BJ [3] = experiment: Induction of cytochrome c release in cytosolic fraction of human BJ cell expressing TERT, LT, ST and RAS G12V mutant genes at 1 uM; format: functional, cell-based
How it was run: (§1)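 BJ-TERT/LT/ST/RASV12 cells (3 × 10^6 per dish, overnight at 37 °C, 5% CO2) treated with staurosporine 1 µM for 6 h. Cells swollen on ice 15 min in sucrose/HEPES pH 7.5 buffer, lysed through 25-gauge needle. Nuclei removed at 400g, mitochondria pelleted at 10,500g. Cytosolic supernatant and mitochondrial pellet probed for cytochrome c by western blot.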

BJ [4] = experiment: Induction of cytochrome c release in mitochondrial fraction of human BJ cell expressing TERT, LT, ST and RAS G12V mutant genes at 1 uM; format: functional, cell-based; how it was run: as §1
BJ [5] = experiment: Induction of mitochondrial structural integrity loss in human BJ cells expressing TERT, LT, ST and RAS G12V mutant genes cells at 1 uM after 5 hrs; format: functional, cell-based
How it was run: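 Mitochondria of BJ-TERT/LT/ST/RASV12 cells examined by transmission electron microscopy after staurosporine 1 µM for 5 h. Fixed in 2.5% glutaraldehyde in Sorenson's buffer pH 7.2, post-fixed in 1% OsO4, block-stained with tannic acid, resin-embedded. Thin sections stained with uranyl acetate and lead citrate.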

Row | SMILES | Survival (HT-1080) | Survival (BJ [1]) | other results
1 | N#CC(=C(/N)Sc1ccccc1N)/C(C#N)=C(\N)Sc1ccccc1N | 17% | 82% | –
2 | CC(C)NC(=O)N(CCN1CCN(C(=O)COc2ccc(Cl)cc2)CC1)Cc1ccc(F)cc1 | – | – | IC50 (BJ [2]): 10 µM
3 | COc1cccc(-c2cc(=O)c3ccccc3o2)c1N | 26% | 78% | –
4 | CN[C@@H]1C[C@H]2O[C@@](C)([C@@H]1OC)n1c3ccccc3c3c4c(c5c6ccccc6n2c5c31)C(=O)NC4 | – | – | Activity (BJ [3]): Active; Activity (BJ [4]): Active; Activity (BJ [5]): inactive
